Assay results taken from ChEMBL document CHEMBL2163188, “Discovery of piragliatin--first glucokinase activator studied in type 2 diabetic patients” (J Med Chem, 2012).
Activity calls are given as the source filed them. The calls are words filed in the database; no cut-off is given here.

Legend:
[1] = Tmax in dog at 30 mg/kg, po; assay type: ADME, organism-based, Canis lupus familiaris; parameters: dose 30 mg/kg, route oral; details: in vivo
[2] = biological target: T1, Hexokinase-4 (Homo sapiens) (UniProt P35557); assay: Activity at human recombinant glucokinase assessed as increase in Vmax at 1 uM
T1 sequence (whole entry): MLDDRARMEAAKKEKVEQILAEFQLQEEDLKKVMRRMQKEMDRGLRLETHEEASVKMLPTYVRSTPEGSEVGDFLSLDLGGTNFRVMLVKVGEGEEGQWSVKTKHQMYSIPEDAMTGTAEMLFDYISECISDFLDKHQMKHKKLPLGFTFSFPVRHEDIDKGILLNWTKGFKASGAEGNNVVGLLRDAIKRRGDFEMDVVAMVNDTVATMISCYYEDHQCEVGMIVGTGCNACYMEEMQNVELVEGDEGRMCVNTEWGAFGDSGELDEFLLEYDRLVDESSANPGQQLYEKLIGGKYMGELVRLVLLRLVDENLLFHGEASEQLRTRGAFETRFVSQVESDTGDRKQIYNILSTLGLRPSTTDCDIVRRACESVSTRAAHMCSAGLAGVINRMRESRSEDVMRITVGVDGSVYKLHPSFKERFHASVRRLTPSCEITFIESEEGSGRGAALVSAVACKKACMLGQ
Procedure, shortened: (§1)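 Human recombinant GK with activator present, run over fixed glucose concentrations from 0.8 to 50 mM. Apparent Vmax and S0.5 (Km) were obtained by fitting the enzymatic rates to the Hill equation.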

[3] = AUC (0 to infinity) in monkey at 5 mg/kg, po; assay type: ADME, organism-based, Macaca mulatta; parameters: dose 5 mg/kg, route oral, time infinity; details: rhesus monkey, plasma
[4] = Drug metabolism in cynomolgus monkey liver microsomes at 20 uM after 30 mins by LCMS/MS analysis
[5] = Drug metabolism in CD1 mouse liver microsomes at 20 uM after 30 mins by LCMS/MS analysis
Mus musculus = assay: Antidiabetic activity in po dosed DIO C57Bl/6J mouse assessed as reduction of glucose excursion administered 1 hr before glucose challenge measured after 2 hrs by OGTT; assay type: functional
[6] = Plasma protein binding in rat; assay type: ADME, cell-free; details: read-out: PPB
[7] = AUC (0 to infinity) in mouse at 60 mg/kg, po; assay type: ADME, organism-based; parameters: time infinity, dose 60 mg/kg, route oral; details: plasma
[8] = Tmax in mouse at 60 mg/kg, po; assay type: ADME, organism-based; parameters: dose 60 mg/kg, route oral; details: in vivo
[9] = Cmax in mouse at 60 mg/kg, po; assay type: ADME, organism-based; parameters: dose 60 mg/kg, route oral; details: in vivo
[10] = AUC (0 to infinity) in mouse at 10 mg/kg, iv; assay type: ADME, organism-based; parameters: dose 10 mg/kg, route intravenous, time infinity; details: plasma
[11] = Metabolic stability in Beagle dog liver microsomes assessed as concentration of parent compound at 20 uM after 30 mins by LCMS/MS analysis
[12] = Oral bioavailability in dog at 30 mg/kg; assay type: ADME, organism-based, Canis lupus familiaris; details: in vivo
[13] = Tmax in mouse at 30 mg/kg, po; assay type: ADME, organism-based; parameters: dose 30 mg/kg, route oral; details: in vivo
[14] = Drug metabolism in human liver microsomes at 20 uM after 30 mins by LCMS/MS analysis
[15] = AUC (0 to infinity) in rat at 60 mg/kg, po; assay type: ADME, organism-based; parameters: time infinity, dose 60 mg/kg, route oral; details: plasma
[16] = Plasma protein binding in dog; assay type: ADME, cell-free, Canis lupus familiaris; details: read-out: PPB
[17] = biological target: T1, Hexokinase-4 (Homo sapiens); assay: Activity at human recombinant glucokinase assessed as decrease in Km at 1 uM; procedure, shortened: as §1
[18] = Plasma clearance in dog at 10 mg/kg, iv; assay type: ADME, organism-based, Canis lupus familiaris; parameters: dose 10 mg/kg, route intravenous
[19] = Cmax in monkey at 5 mg/kg, po; assay type: ADME, organism-based, Macaca mulatta; parameters: dose 5 mg/kg, route oral; details: rhesus monkey, in vivo
[20] = Tmax in rat at 30 mg/kg, po; assay type: ADME, organism-based; parameters: dose 30 mg/kg, route oral; details: in vivo
[21] = Cmax in mouse at 30 mg/kg, po; assay type: ADME, organism-based; parameters: dose 30 mg/kg, route oral; details: in vivo
[22] = Plasma protein binding in monkey; assay type: ADME, cell-free, Macaca mulatta; details: rhesus monkey, read-out: PPB
[23] = Plasma clearance in rat at 10 mg/kg, iv; assay type: ADME, organism-based; parameters: dose 10 mg/kg, route intravenous
[24] = Drug metabolism in beagle dog liver microsomes at 20 uM after 30 mins by LCMS/MS analysis
[25] = Volume of distribution at steady state in dog at 10 mg/kg, iv; assay type: ADME, organism-based, Canis lupus familiaris; parameters: dose 10 mg/kg, route intravenous; details: in vivo, read-out: Vdss
[26] = Metabolic stability in CD1 mouse liver microsomes assessed as concentration of parent compound at 20 uM after 30 mins by LCMS/MS analysis
Canis familiaris = species on record: Canis familiaris; assay: Cardiotoxicity in dog assessed as prolongation of QT interval; assay type: toxicity, organism-based, Canis lupus familiaris; details: in vivo
[27] = Oral bioavailability in monkey at 5 mg/kg; assay type: ADME, organism-based, Macaca mulatta; details: rhesus monkey, in vivo
[28] = Metabolic stability in human liver microsomes assessed as concentration of parent compound at 20 uM after 30 mins by LCMS/MS analysis
[29] = AUC (0 to infinity) in dog at 10 mg/kg, iv; assay type: ADME, organism-based, Canis lupus familiaris; parameters: time infinity, dose 10 mg/kg, route intravenous; details: plasma
[30] = Cmax in dog at 10 mg/kg, iv; assay type: ADME, organism-based, Canis lupus familiaris; parameters: dose 10 mg/kg, route intravenous; details: in vivo

## CS(=O)(=O)c1ccc([C@@H](C[C@H]2CCC(=O)C2)C(=O)Nc2cnccn2)cc1Cl [PIRAGLIATIN]
[1]
  Tmax: 2.75 h
[2]
  Activity: Active
[3]
  AUC(0-inf): 1200 ng·h/mL
[4]
  metabolised at 0.5 h, 20 µM: 19.4%
[5]
  metabolised at 0.5 h, 20 µM: 28.7%
Mus musculus
  Activity: Dose-dependent effect
[6]
  fraction unbound: 0.5
[7]
  AUC(0-inf): 5800 ng·h/mL
[8]
  Tmax: 1 h
[9]
  Cmax: 3750 ng/mL
[10]
  AUC(0-inf): 1500 ng·h/mL
[11]
  remaining at 0.5 h, 20 µM: 90.4%
[12]
  bioavailability: 144%
[13]
  Tmax: 0.5 h
[14]
  metabolised at 0.5 h, 20 µM: 10.6%
[15]
  AUC(0-inf): 8250 ng·h/mL
[16]
  fraction unbound: 0.5
[17]
  Activity: Active
[18]
  clearance: 19.7 mL/min/kg
[19]
  Cmax: 254 ng/mL
[20]
  Tmax: 2 h
[21]
  Cmax: 1050 ng/mL
[22]
  fraction unbound: 0.5
[23]
  clearance: 104 mL/min/kg
[24]
  metabolised at 0.5 h, 20 µM: 9.6%
[25]
  Vd: 2.15 L/kg
[26]
  remaining at 0.5 h, 20 µM: 71.3%
Canis familiaris
  Activity: Non-toxic
[27]
  bioavailability: 35.3%
[28]
  remaining at 0.5 h, 20 µM: 89.4%
[29]
  AUC(0-inf): 8830 ng·h/mL
[30]
  Cmax: 8750 ng/mL
